Test results published in paper PMC12744307 (ACS infectious diseases, 2023).
In brackets after ≈: the same amount, converted by molar mass. Like-named read-outs stand apart in the source and are kept apart here. Ends that are not written are not given here.

How the values were obtained:
[1] = test system: S. aureus USA300; test: microbe, parasite or virus in culture; type: cell-based, Staphylococcus aureus; settings: for MIC: Staphylococcus aureus
[2] = Effect of MHB dilution on antimicrobial activity of a panel of antibiotics; type: cell-based; settings: MHB from 100% to 12.5% (Figure S2)
[3] = test system: E. coli membrane; test: Membrane permeabilization; type: cell-based, Escherichia coli; settings: Figure S4A
[4] = test system: preformed biofilms of E. coli E423–17; test: Disruption of preformed biofilms; type: cell-based, Escherichia coli
Method in brief: (§1)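 Biofilms grown from an exponential-phase culture (OD600 ~0.4) for 24 h at 37°C in TSB, then washed with PBS to remove planktonic cells. Treated with peptide in MHB (different strengths) for 24 h at 37°C. Live cells measured with XTT in TSB (2 h, 37°C, A450), blanked on medium with XTT. Results given as % of water-treated biofilm, mean ± SD, one-way ANOVA.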

[5] = test system: preformed biofilms of S. aureus USA300 LAC; test: Disruption of preformed biofilms; type: cell-based, Staphylococcus aureus; settings: 100% MHB, 24 h treatment, XTT
Method in brief: as §1

[6] = test system: E. coli E423–17; type: cell-based, Escherichia coli
[7] = test system: S. aureus USA300 LAC; type: cell-based, Staphylococcus aureus; settings: 17 passages at sub-MIC, MHB
[8] = test system: P. aeruginosa 152; type: cell-based, Pseudomonas aeruginosa
[9] = test system: human skin HaCaT cells
[10] = test system: A. baumannii B28–16; type: cell-based, Acinetobacter baumannii
[11] = test system: S. aureus USA300 membrane; test: Membrane depolarization; type: cell-based, Staphylococcus aureus; settings: peptide up to 2× MIC; Triton X-100 0.1% (Figure 5C)
Method in brief: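 Exponential-phase MRSA USA300 grown in TSB, washed, and resuspended in 2 volumes of PBS with 25 mM glucose. Energised for 15 min at 37°C, then given 500 nM (final) DiBAC4(3). Baseline fluorescence (ex 485/em 520 nm) read for 20 min; peptide then added and reading continued for 40 min. Triton X-100 (0.1%) was the positive control.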

[12] = MRSA|USA300, read-out: Antimicrobial activity (MIC), MRSA in MHB, 10% human serum
[13] = MRSA|USA300, read-out: Antimicrobial activity (MIC), MRSA in MHB, NaCl (150 mM)
[14] = MRSA|USA300, pH 6.3, read-out: Antimicrobial activity (MIC), MRSA in MHB, pH 6.3
[15] = MRSA|USA300, pH 7.2, read-out: Antimicrobial activity (MIC), MRSA in MHB, pH 7.2

In the case of `NCC[C@H](O)C(=O)N[C@@H]1C[C@H](N)[C@@H](O[C@H]2O[C@H](CN)[C@@H](O)[C@H](O)[C@H]2O)[C@H](O)[C@H]1O[C@H]1O[C@H](CO)[C@@H](O)[C@H](N)[C@H]1O` [Amikacin], the MIC [1, 12] is reported as 32 µM (≈ 18.7 µg/mL), the MIC [1, 13] is reported as 32 µM (≈ 18.7 µg/mL) and the “Change in MIC with the dilution of MHB” value [2] is reported as “small changes in MIC values”.
For `CCCCCCCCCC(=O)N[C@@H](Cc1c[nH]c2ccccc12)C(=O)N[C@H](CC(N)=O)C(=O)N[C@@H](CC(=O)O)C(=O)N[C@@H]1C(=O)NCC(=O)N[C@@H](CCCN)C(=O)N[C@@H](CC(=O)O)C(=O)N[C@H](C)C(=O)N[C@@H](CC(=O)O)C(=O)NCC(=O)N[C@H](CO)C(=O)N[C@@H]([C@H](C)CC(=O)O)C(=O)N[C@@H](CC(=O)c2ccccc2N)C(=O)O[C@@H]1C` [Daptomycin], the “Antimicrobial activity (MIC)” value ([1]; USA300) was 1 µM, the “Antimicrobial activity (MIC)” value ([1]; USA300, pH 6.3) was 1 µM and the “Antimicrobial activity (MIC)” value ([1]; USA300, pH 7.2) was 1 µM.
Work on `CNC(C)C1CCC(N)C(OC2C(N)CC(N)C(OC3OCC(C)(O)C(NC)C3O)C2O)O1` (centres unmarked) [Gentamicin] yielded an MIC [1, 14] of 1 to 2 µM (≈ 0.478 to 0.955 µg/mL), an MIC [1, 15] of 0.5 µM (≈ 0.239 µg/mL) and an MIC [1, 12] of 0.5 to 1 µM (≈ 0.239 to 0.478 µg/mL). The MIC [1, 13] was 1 µM (≈ 0.478 µg/mL) and the “Membrane permeation (PI fluorescence)” value [3] was “did not permeate the E. coli membrane”.
With `CC[C@H](C)[C@H](NC(=O)[C@H](CCCCN)NC(=O)[C@H](CCC(=O)O)NC(=O)[C@H](CCCCN)NC(=O)[C@H](CO)NC(=O)[C@H](CCCCN)NC(=O)[C@H](CCCNC(=N)N)NC(=O)[C@H](Cc1ccccc1)NC(=O)[C@H](Cc1ccccc1)NC(=O)[C@H](CC(=O)O)NC(=O)CNC(=O)[C@H](CC(C)C)NC(=O)[C@@H](N)CC(C)C)C(=O)NCC(=O)N[C@@H](CCCCN)C(=O)N[C@@H](CCC(=O)O)C(=O)N[C@@H](Cc1ccccc1)C(=O)N[C@@H](CCCCN)C(=O)N[C@@H](CCCNC(=N)N)C(=O)N[C@H](C(=O)N[C@H](C(=O)N[C@@H](CCC(N)=O)C(=O)N[C@@H](CCCNC(=N)N)C(=O)N[C@H](C(=O)N[C@@H](CCCCN)C(=O)N[C@@H](CC(=O)O)C(=O)N[C@@H](Cc1ccccc1)C(=O)N[C@@H](CC(C)C)C(=O)N[C@@H](CCCNC(=N)N)C(=O)N[C@@H](CC(N)=O)C(=O)N[C@@H](CC(C)C)C(=O)N[C@H](C(=O)N1CCC[C@H]1C(=O)N[C@@H](CCCNC(=N)N)C(=O)N[C@H](C(=O)N[C@@H](CCC(=O)O)C(=O)N[C@@H](CO)C(=O)O)[C@@H](C)O)C(C)C)[C@@H](C)CC)C(C)C)[C@@H](C)CC` [LL-37] the “Effect on biofilms with increase in peptide concentration” value ([4]; 12.5% MHB (Figure S1)) was “dose-dependent antibiofilm effect is clear”, the “Effect on biofilms with increase in peptide concentration” value ([4]; 100% MHB (Figure S1)) was “subtle effect” and the “Activity (MIC), screen of LL-37 fragments” value (from here on “Activity (MIC), screen”) ([1]; 12.5% MHB (Figure 3)) was “became active”. The “Activity (MIC), screen” value ([1]; 100% MHB (Figure 3)) was “did not display any activity”, the “Antimicrobial activity (MIC) in cell culturing media” value ([1]; RPMI and DMEM media (Table S2)) was “remained active” and the “Antibiofilm activity against 24 h preformed biofilms” value [5] was “essentially no antibiofilm activity”. For the same compound, the “Activity (MIC), screen” value ([6]; 100% MHB, rich media (Figure 3)) was “active” and the “Antimicrobial activity (MIC) in cell culturing media” value ([6]; RPMI and DMEM media (Table S2)) was “remained active”.
`CC(=O)NC[C@H]1CN(c2ccc(N3CCOCC3)c(F)c2)C(=O)O1` [Linezolid] gave an MIC [1, 14] of 8 µM (≈ 2.7 µg/mL), an MIC [1, 15] of 8 µM (≈ 2.7 µg/mL) and an MIC [1, 12] of 8 µM (≈ 2.7 µg/mL). The “Change in MIC with the dilution of MHB” value [2] was “essentially no changes in antibacterial activity”.
In the case of `C/C(=C\C(=O)OCCCCCCCCC(=O)O)C[C@@H]1OC[C@H](C[C@@H]2O[C@H]2[C@@H](C)[C@H](C)O)[C@@H](O)[C@H]1O` [Muporicin], the “Antimicrobial activity (MIC)” value ([1]; MRSA in MHB, 10% human serum) is reported as 4 µM, the “Antimicrobial activity (MIC)” value ([1]; MRSA in MHB, 20% human serum) is reported as 4 µM and the “Antimicrobial activity (MIC)” value ([1]; MRSA in MHB, NaCl (150 mM)) is reported as 1 µM. The “Antimicrobial activity (MIC)” value ([1]; MRSA in MHB, pH 6.3) was 0.5 µM, the “Antimicrobial activity (MIC)” value ([1]; MRSA in MHB, pH 7.2) was 1 µM and the “Change in MIC with the dilution of MHB” value [2] was “essentially no changes in antibacterial activity”.
For `CCOc1ccc2ccccc2c1C(=O)N[C@@H]1C(=O)N2[C@@H]1SC(C)(C)[C@@H]2C(=O)O` [Nafcillin], the “Fold increase of MIC after multiple passages” value [7] was 32 fold, the MIC [1, 12] was 16 µM (≈ 6.63 µg/mL) and the MIC [1, 13] was 32 µM (≈ 13.3 µg/mL). The “Change in MIC with the dilution of MHB” value [2] was “small changes in MIC values”.
For `NC[C@H]1O[C@H](O[C@H]2[C@H](O)[C@@H](O[C@H]3O[C@H](CO)[C@@H](O)[C@H](N)[C@H]3O)[C@H](N)C[C@@H]2N)[C@H](N)C[C@@H]1O` [Tobramycin], the MIC [1, 13] was 4 µM (≈ 1.87 µg/mL) and the “Change in MIC with the dilution of MHB” value [2] was “essentially no changes in antibacterial activity”.
In the case of `CN[C@H](CC(C)C)C(=O)N[C@H]1C(=O)N[C@@H](CC(N)=O)C(=O)N[C@H]2C(=O)N[C@H]3C(=O)N[C@H](C(=O)N[C@H](C(=O)O)c4cc(O)cc(O)c4-c4cc3ccc4O)[C@H](O)c3ccc(c(Cl)c3)Oc3cc2cc(c3O[C@@H]2O[C@H](CO)[C@@H](O)[C@H](O)[C@H]2O[C@H]2C[C@](C)(N)[C@H](O)[C@H](C)O2)Oc2ccc(cc2Cl)[C@H]1O` [Vancomycin], the MIC [1, 14] is reported as 0.5 µM (≈ 0.725 µg/mL), the MIC [1, 15] is reported as 0.5 µM (≈ 0.725 µg/mL) and the MIC [1, 12] is reported as 0.5 µM (≈ 0.725 µg/mL). For the same compound, the MIC [1, 13] was 0.5 to 1 µM (≈ 0.725 to 1.45 µg/mL) and the “Change in MIC with the dilution of MHB” value [2] was “essentially no changes in antibacterial activity”.
For “KEKIGKEFKR-NH2 (C-terminus assumed) [KE-10]”, the “Antimicrobial activity (MIC) in cell culturing media” value ([1]; USA300) was > 64 µM.
With KRIVQRIK-NH2 [W538] the “Activity (MIC), screen” value ([6]; E423–17) was 8 µM and the “Activity (MIC), P. aeruginosa” value [8] was >32 µM.
In the case of KRIWQRIK-NH2 [W539], the “Activity (MIC), P. aeruginosa” value [8] is reported as >32 µM.
In the case of KRIWQRWK-NH2 [W540], the “Activity (MIC), P. aeruginosa” value [8] is reported as >32 µM and the “Toxicity to HaCaT cells (viability)” value [9] is reported as “more toxic than other peptides”.
For KRWWQRWK-NH2 [W541], the “Activity (MIC), E. coli” value ([6]; E423–17) was 8 µM and the “Activity (MIC), P. aeruginosa” value [8] was >32 µM.
For KRWWQWWK-NH2 [W542], the “Activity (MIC), A. baumannii” value [10] was 32 µM, the “Activity (MIC), S. aureus” value ([1]; USA300) was 8 µM and the “Activity (MIC), E. coli” value ([6]; E423–17) was 4 µM. For the same compound, the “Activity (MIC), P. aeruginosa” value [8] was 4 to 8 µM.
In the case of “RIKDFLRNLV-NH2 (C-terminus assumed) [RIK-10]”, the “Activity (MIC), screen” value ([1]; 12.5% MHB (Figure 3)) is reported as “became active”, the “Antimicrobial activity (MIC) in cell culturing media” value ([1]; RPMI and DMEM media (Table S2)) is reported as “poor activity” and the “Activity (MIC), screen” value ([6]; E423–17) is reported as 16 µM. The “Antimicrobial activity (MIC) in DMEM” value ([6]; E423–17) was 8 µM and the “Antimicrobial activity in RPMI” value ([6]; RPMI (Table S2)) was “poor activity”.
With RRWWRWWL-NH2 [W544] the “Activity (MIC), S. aureus” value ([1]; USA300) was 4 µM, the “Activity (MIC), E. coli” value ([6]; E423–17) was 4 µM and the “Activity (MIC), P. aeruginosa” value [8] was 4 µM. The “Toxicity to HaCaT cells (viability)” value [9] was “more toxic than other peptides”.
With RRWWRWWR-NH2 [W543] the “Antimicrobial activity (MIC)” value ([1]; USA300) was 8 µM, the “Antimicrobial activity (MIC)” value ([1]; USA300, pH 7.2) was 8 µM and the “Activity (MIC), E. coli” value ([6]; E423–17) was 8 µM. The “Activity (MIC), P. aeruginosa” value [8] was 8 µM and the “Toxicity to HaCaT cells (viability)” value [9] was “least toxic”.
In the case of Triton X-100, the Membrane depolarization [11] is reported as “strong membrane depolarization”.
With colistin the “Membrane permeation (PI fluorescence)” value [3] was “powerful membrane permeator”.
